Results: ChEMBL document CHEMBL1127359, “Synthetic laminin-like peptides and pseudopeptides as potential antimetastatic agents” (1994)
Square brackets hold non-standard residues; d marks the D form. Peptide text beside a SMILES is read from it. Phe(4-NH2) = Nc1ccc(C[C@H](N)C(=O)O)cc1; Phe(4-F) = N[C@@H](Cc1ccc(F)cc1)C(=O)O

Columns and labels:
Format in all cases: functional, cell-based
[1] = tested on: B16-F10; assay: Antimetastatic activity against HT1080 and B16F10 cells in cell attachment assay; high attachment activity with about 70% of cells attached
[2] = tested on: B16-F10; assay: Antimetastatic activity against HT1080 and B16F10 cells in cell attachment assay; Moderat attachment activity
Outline: (§1)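 Peptide dissolved in water with a drop of acetic acid and dried overnight onto culture wells (amount given is quantity dried on plastic). Wells blocked with EMEM/3% BSA 30 min at 37 °C, then EMEM/0.02% BSA. HT-1080 or B16F10 cells (4 × 10⁴) added, 1 h at 37 °C, 5% CO₂. PBS wash; attached cells fixed, stained and counted (eight fields/well) or trypsinized and Coulter-counted; duplicate wells, mean ± SD.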

[3] = tested on: B16-F10; assay: Antimetastatic activity against HT1080 and B16F10 cells in cell attachment assay; low attachment activity
[4] = tested on: B16-F10; assay: Antimetastatic activity against HT1080 and B16F10 cells in cell attachment assay; Low attachment activity
[5] = tested on: B16-F10; assay: Antimetastatic activity against HT1080 and B16F10 cells in cell attachment assay; moderate attachment activity; outline: as §1
[6] = tested on: B16-F10; assay: Antimetastatic activity against HT1080 and B16F10 cells in cell attachment assay; Moderate attachment activity; outline: as §1
[7] = tested on: B16-F10; assay: Antimetastatic activity against HT1080 and B16F10 cells in cell attachment assay; high, but not maximal, attachment activity; outline: as §1

## CC[C@H](C)[C@H](NC(=O)[C@H](N)Cc1ccc(O)cc1)C(=O)NCC(=O)N[C@@H](CO)C(=O)N[C@@H](CCCN=C(N)N)C(=O)O [LAMININ]
[1]
  Activity: high attachment activity with about 70% of cells attached

## CC[C@H](C)[C@H](NC[C@@H](N)Cc1ccc(O)cc1)C(=O)NCC(=O)N[C@@H](CO)C(=O)N[C@@H](CCCN=C(N)N)C(N)=O
[2]
  Activity: Moderat attachment activity

## CC[C@H](C)[C@H](NC(=O)[C@@H](N)Cc1ccc(O)cc1)C(=O)NCCN[C@@H](CO)C(=O)N[C@@H](CCCN=C(N)N)C(N)=O
[3]
  Activity: low attachment activity

## CC[C@H](C)[C@H](NC(=O)[C@H](N)Cc1ccc(O)cc1)C(=O)NCC(=O)N[C@@H](CO)C(=O)N[C@@H](CCCN=C(N)N)C(N)=O
[4]
  Activity: Low attachment activity

## CC[C@H](C)[C@@H](CNCC(=O)N[C@@H](CO)C(=O)N[C@@H](CCCN=C(N)N)C(N)=O)NC(=O)[C@@H](N)Cc1ccc(O)cc1
[3]
  Activity: low attachment activity

## CC[C@H](C)[C@@H](C(=O)NCC(=O)N[C@@H](CO)C(=O)N[C@@H](CCCN=C(N)N)C(N)=O)N(C=O)C[C@@H](N)Cc1ccc(O)cc1
[5]
  Activity: moderate attachment activity

## CC[C@H](C)[C@H](NC(=O)[C@@H](N)Cc1ccc(O)cc1)C(=O)NCC(=O)N[C@@H](CO)CN[C@@H](CCCN=C(N)N)C(N)=O
[4]
  Activity: Low attachment activity

## CC[C@H](C)[C@H](NC(=O)[C@@H](N)Cc1ccc(F)cc1)C(=O)NCC(=O)N[C@@H](CO)C(=O)N[C@@H](CCCN=C(N)N)C(N)=O (H-[Phe(4-F)]IGSR-NH2)
[6]
  Activity: Moderate attachment activity

## H-FIGSR-NH2
[4]
  Activity: Low attachment activity

## CC[C@H](C)[C@H](NC(=O)[C@@H](N)Cc1ccc(O)cc1)C(=O)NCC(=O)N[C@@H](CO)C(=O)N[C@@H](CCCN=C(N)N)C(N)=O
[4]
  Activity: Low attachment activity

## H-CYIGSRYIGSRYIGSR-NH2
[1]
  Activity: high attachment activity with about 70% of cells attached

## CC[C@H](C)[C@H](NC(=O)[C@@H](N)Cc1ccc(N)cc1)C(=O)NCC(=O)N[C@@H](CO)C(=O)N[C@@H](CCCN=C(N)N)C(N)=O (H-[Phe(4-NH2)]IGSR-NH2)
[7]
  Activity: high, but not maximal, attachment activity
